Measured values published in ChEMBL document CHEMBL1144902, “Discovery, characterization, and structure-activity relationships studies of proapoptotic polyphenols targeting B-cell lymphocyte/leukemia-2 proteins” (J Med Chem, 2003).

Columns and labels:
[1] = system: HeLa; assay: Inhibitory concentration in HeLa cells; assay type: functional, cell-based; conditions: Homo sapiens
Method in brief: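 HeLa viability assay. Low-passage HeLa (passage 10–20) treated with compounds at 0, 1, 3, 10 and 100 µM; viability read out. Values given as mean with standard deviation, n = 4.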

[2] = biological target: Bcl-2-like protein 1 (Homo sapiens, UniProt Q07817); assay: Inhibitory concentration against Bcl-xl
Chain of Bcl-2-like protein 1 (Q07817 whole entry): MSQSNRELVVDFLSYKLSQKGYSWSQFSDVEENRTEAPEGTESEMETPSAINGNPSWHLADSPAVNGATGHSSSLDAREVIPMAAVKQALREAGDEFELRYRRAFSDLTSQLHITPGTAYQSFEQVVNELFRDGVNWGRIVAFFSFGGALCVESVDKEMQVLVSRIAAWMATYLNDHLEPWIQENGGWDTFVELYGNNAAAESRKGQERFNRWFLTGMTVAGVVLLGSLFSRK

[3] = system: MCF7S; assay: Inhibitory concentration in MCF-7 cells; assay type: functional, cell-based; conditions: Homo sapiens
Method in brief: (§1)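 XTT viability: MCF7 grown in DMEM/10% FBS with 10^-10 M insulin, 1 mM pyruvate, glutamine; ZR75-1 in RPMI/10% FBS with HEPES, 1 mM pyruvate, glutamine. 1000 cells/well seeded in triplicate, compounds at final 0, 1, 10 and 100 µM for 3 days. Then XTT (1 mg/mL) with 0.025 mM PMS added for 4 h. OD450 read, blank wells subtracted.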

[4] = system: ZR-75-1; assay: Inhibitory concentration in ZR-75-1 cells; assay type: functional, cell-based; conditions: Homo sapiens; method in brief: as §1

SMILES | IC50 [1] | IC50 [2] | IC50 [3] | IC50 [4]
COc1cc2cccc(OC)c(=O)c2c(OC)c1OC | > 100 µM |  |  | 
COc1c(O)cc2cccc(OC)c(=O)c2c1OC | > 100 µM |  |  | 
Cc1cc2c(C(C)C)c(O)c(O)c(C=O)c2c(O)c1-c1c(C)cc2c(C(C)C)c(O)c(O)c(C=O)c2c1O [GOSSYPOL] |  | 0.5 µM | 13.2 µM | 8.4 µM

The remaining molecules from weak to strong by IC50 [1], led by results:

IC50 [1] | SMILES | IC50 [2] | IC50 [3] | IC50 [4]
51.5 µM | CCOC(=O)c1cc(O)c(=O)c2cc(O)c(O)cc2c1 |  |  | 50 µM
30 µM | COC(=O)c1cc(O)c(=O)c2cc(O)c(O)cc2c1 |  |  | 
22.9 µM | O=C(O)c1cc(O)c(=O)c2cc(O)c(O)cc2c1 |  |  | 
6.5 µM | O=c1c(O)cccc2cc(O)c(O)c(O)c12 [PURPUROGALLIN] |  |  | 
